From ChEMBL document CHEMBL4043099, “Synthesis and biological activity of cyclolinopeptide A analogues modified with γ4-bis(homo-phenylalanine)” (Bioorg Med Chem, 2017)
Activity calls are given as the source filed them. No cut-off for these calls is given here.

Key:
Jurkat [1] = test: Inhibition of apoptosis in human Jurkat cells assessed as caspase-3 expression relative to beta-actin at 10 ug/ml after 24 hrs by RT-PCR analysis; assay type: functional
Method in brief: (§1)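 Jurkat cells (10^6/mL) exposed to 10 µg/mL peptide for 24 h (described as overnight in methods), with DMSO control. Total RNA extracted with TRIzol. Caspase-3, -8 and -9 transcripts measured by SYBR qPCR: 95 C for 5 min, then 35 cycles of 95 C for 30 s and 60 C for 45 s. Values given in arbitrary units relative to β-actin.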

Jurkat [2] = test: Induction of DNA fragmentation in human Jurkat cells at 10 ug/ml after 24 hrs by agarose gel electrophoresis; assay type: functional, cell-based
Method in brief: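 Jurkat cells treated 24 h with 10 µg/mL peptide versus DMSO. About 2×10^6 cells lysed overnight at 37 C in Tris-HCl pH 8.5 with EDTA, 5% SDS and proteinase K. Lysates heat-inactivated, RNase-treated, DNA precipitated with isopropanol and ethanol-washed. Fragmentation assessed by gel electrophoresis.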

PBMC [3] = test: Immunosuppressive activity in human PBMC assessed as inhibition of PHA-induced proliferation after 4 days by MTT assay; assay type: functional, cell-based
Method in brief: (§2)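 PBMC (2×10^5 cells/well) in supplemented RPMI-1640, stimulated with 5 µg/mL PHA, with peptide at 1, 10 or 100 µg/mL. DMSO dilutions as control; no-PHA wells as baseline. Proliferation read by MTT after 4 days of incubation. Data given as mean OD of quadruplicate wells ± SE.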

PBMC [4] = test: Anti-inflammatory activity in human PBMC assessed as inhibition of LPS-induced TNFalpha production at 10 ug/ml after overnight incubation by immunoassay; assay type: functional
Method in brief: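 Diluted venous blood from a single donor (10× in RPMI-1640), 1 mL cultures, stimulated with 1 µg/mL LPS from E. coli O:111:B4. Peptides added at 1 and 10 µg/mL from DMSO stock (5 mg/200 µL) diluted in RPMI-1640. DMSO dilutions served as 100% controls. Overnight incubation, then supernatants frozen at -20 C and TNF-α measured by ELISA.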

PBMC [5] = test: Cytotoxicity against human PBMC assessed as reduction in cell viability at 10 ug/ml after 24 hrs by MTT assay; assay type: cell-based
Method in brief: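 Single-donor PBMC isolated on LSM, resuspended in RPMI-1640 with 10% FCS, L-glutamine, pyruvate, 2-mercaptoethanol and antibiotics. Cells plated at 3×10^5 per well and cultured 24 h with peptide at 1, 10 or 100 µg/mL. Survival read by MTT and expressed as % viable cells versus matched DMSO controls.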

HT-29 = test: Cytotoxicity against human HT-29 cells at 25 ug/ml; assay type: functional, cell-based
A-431 = test: Cytotoxicity against human A431 cells at 25 ug/ml; assay type: functional, cell-based
Jurkat [6] = test: Inhibition of apoptosis in human Jurkat cells assessed as caspase-8 expression relative to beta-actin at 10 ug/ml after 24 hrs by RT-PCR analysis; assay type: functional; method in brief: as §1
Jurkat [7] = test: Inhibition of apoptosis in human Jurkat cells assessed as caspase-9 expression relative to beta actin at 10 ug/ml after 24 hrs by RT-PCR analysis; assay type: functional; method in brief: as §1
[8] = biological target: T1, Prostaglandin G/H synthase 1 (Ovis aries) (UniProt P05979); test: Inhibition of ovine COX-1 assessed as PGE2 formation at 1000 pg/ml (reference value: 981 ng/ml)
T1 sequence (whole entry): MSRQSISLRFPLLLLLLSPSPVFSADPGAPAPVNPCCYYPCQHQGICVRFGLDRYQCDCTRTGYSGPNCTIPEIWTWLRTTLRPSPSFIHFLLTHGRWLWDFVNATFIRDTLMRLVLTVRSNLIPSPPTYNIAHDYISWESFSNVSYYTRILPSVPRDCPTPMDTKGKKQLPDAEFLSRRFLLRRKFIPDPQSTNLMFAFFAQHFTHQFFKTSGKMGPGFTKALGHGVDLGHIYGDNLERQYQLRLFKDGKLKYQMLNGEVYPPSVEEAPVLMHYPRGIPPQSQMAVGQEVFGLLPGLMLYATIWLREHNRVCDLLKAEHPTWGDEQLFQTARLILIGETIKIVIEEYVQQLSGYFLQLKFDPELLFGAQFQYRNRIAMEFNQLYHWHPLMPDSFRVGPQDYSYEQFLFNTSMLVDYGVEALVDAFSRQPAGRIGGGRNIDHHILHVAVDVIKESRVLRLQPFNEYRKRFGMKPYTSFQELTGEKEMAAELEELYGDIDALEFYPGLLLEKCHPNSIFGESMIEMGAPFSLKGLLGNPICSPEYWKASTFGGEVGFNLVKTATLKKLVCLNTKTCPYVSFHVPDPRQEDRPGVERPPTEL

[9] = biological target: T2, Prostaglandin G/H synthase 2 (Homo sapiens) (UniProt P35354); test: Inhibition of human recombinant COX-2 assessed as PGE2 formation at 5000 pg/ml (reference value: 1072 ng/ml)
T2 sequence (whole entry): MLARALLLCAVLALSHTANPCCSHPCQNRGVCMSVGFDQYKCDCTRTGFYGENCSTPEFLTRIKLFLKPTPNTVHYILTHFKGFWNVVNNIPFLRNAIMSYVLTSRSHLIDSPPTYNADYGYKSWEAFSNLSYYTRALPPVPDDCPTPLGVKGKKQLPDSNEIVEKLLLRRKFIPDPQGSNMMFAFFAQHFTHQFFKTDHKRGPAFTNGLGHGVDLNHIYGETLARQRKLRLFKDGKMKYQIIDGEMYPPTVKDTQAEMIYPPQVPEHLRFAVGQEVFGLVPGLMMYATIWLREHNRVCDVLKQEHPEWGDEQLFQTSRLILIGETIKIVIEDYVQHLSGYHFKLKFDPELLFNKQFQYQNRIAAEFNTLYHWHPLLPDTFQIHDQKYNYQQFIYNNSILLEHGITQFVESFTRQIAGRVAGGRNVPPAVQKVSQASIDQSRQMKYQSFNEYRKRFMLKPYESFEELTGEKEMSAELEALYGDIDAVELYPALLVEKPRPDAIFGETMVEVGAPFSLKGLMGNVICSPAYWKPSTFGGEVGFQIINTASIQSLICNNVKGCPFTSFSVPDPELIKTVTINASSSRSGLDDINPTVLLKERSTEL

PBMC [10] = test: Immunosuppressive activity in human PBMC assessed as inhibition of PHA-induced cell proliferation at 10 ug/ml after 4 days by MTT assay; assay type: functional, cell-based; method in brief: as §2
[11] = biological target: T1, Prostaglandin G/H synthase 1 (Ovis aries); test: Inhibition of ovine COX-1 assessed as PGE2 formation at 100 pg/ml (reference value: 981 ng/ml)
[12] = biological target: T2, Prostaglandin G/H synthase 2 (Homo sapiens); test: Inhibition of human recombinant COX-2 assessed as PGE2 formation at 1000 pg/ml (reference value: 1072 ng/ml)
[13] = biological target: T2, Prostaglandin G/H synthase 2 (Homo sapiens); test: Inhibition of human recombinant COX-2 assessed as PGE2 formation at 100 pg/ml (reference value: 1072 ng/ml)

**Q.** With `CC[C@H](C)[C@@H]1NC(=O)[C@H](CC(C)C)NC(=O)[C@H](Cc2ccccc2)NC(=O)CC[C@H](Cc2ccccc2)NC(=O)[C@@H]2CCCN2C(=O)[C@@H]2CCCN2C(=O)[C@H](C(C)C)NC(=O)[C@H](CC(C)C)NC(=O)[C@H]([C@@H](C)CC)NC1=O` as the molecule, how does the “fold change (FC)” value (Jurkat [1]) read?
**A.** 0

**Q.** And the Activity (Jurkat [2])?
**A.** Active

**Q.** And the Activity (PBMC [3])?
**A.** Dose-dependent effect

**Q.** What about the inhibition (PBMC [4]) of the same molecule?
**A.** Active

**Q.** What about the Activity (PBMC [5]) of the same molecule?
**A.** Non-Toxic

**Q.** What about the Activity (HT-29) of the same molecule?
**A.** inactive

**Q.** What about the Activity (A-431) of the same molecule?
**A.** inactive

**Q.** What about the “fold change (FC)” value (Jurkat [6]) of the same molecule?
**A.** 0.591

**Q.** And the “fold change (FC)” value (Jurkat [7])?
**A.** 0.538

**Q.** What about the Activity [8] of the same molecule?
**A.** 1030 ng/mL

**Q.** And the Activity [9]?
**A.** 1230 ng/mL

**Q.** And the Activity (PBMC [10])?
**A.** Active

**Q.** And the Activity [11]?
**A.** 1110 ng/mL

**Q.** And the Activity [12]?
**A.** 1060 ng/mL

**Q.** And the Activity [13]?
**A.** 1180 ng/mL
